From PubChem BioAssay
Vif inh: blocks HIV Vif function | HEK293T cells, Vif self-association by quenched fluorescence, imaging, 24 h | inhibition, % at 7.49 µM | 340,000 compounds, 0.35% hits | AID 602346; in the data active = inhibition above about 50%, passing the limit was not always enough
NPR2 activator: GC-B (human) receptor activation. HEK293-GC-B cells, CNP EC30, cGMP TR-FRET; 0% at EC30 CNP, 100% saturating CNP. AID 1920062. activation, % at 10 µM. P20594. 370,000 compounds, 0.11% hits;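 active = activation at 10 µM reaching about 35% in either raw or pattern-adjusted values, limit read from the data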
XiGFP reactiv: X-chromosome reactivation activator; XiGFP mouse fibroblasts, % GFP-positive cells imaging, 3 d; cells co-treated with 5-aza-dC sensitizer; scaled so ellipticine positive control = 100%; 360,000 compounds, 0.055% hits; activation, % at 7.58 µM;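 active = mean normalized replicate activation at least 10% and every replicate at or above 10%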;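 note: 0% = median of on-plate neutral control wells and 100% = ellipticine 6 µM median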
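System: 68-5-11 XiGFP fibroblast line; Timing: 3 days compound exposure; Compound dosing: one concentration, pinned; Benchmarks: positive control ellipticine, 6 µM final; Buffer or medium: DMEM containing 5-aza-dC.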
CaV13 FRET inh: Primary screen for inhibitors of IQ motif and Ca2+-dependent inactivation inhibitor domain binding in CACNA1D, Förster resonance energy transfer in living cells, … | 340,000 compounds, 0.098% hits | AID 743397 | HEK cells, CFP/YFP FRET ICDI-IQ, plate reader, 10 min; percent FRET-ratio fall versus neutral wells | inhibition, % at 12.3 µM;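 active = mean replicate inhibition of at least 30% and at least 1% of replicates passing that level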;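 note: 0% = median of the neutral control wells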
GC-A act: GC-A (human) enzyme activation | 370,000 compounds, 0.14% hits | activation, % at 10 µM | AID 1671463 | HEK293 GC-A cells, cGMP TR-FRET, EC30 ANP; 0% at EC30 ANP, 100% saturating ANP | P16066; in the data active = activation above about 40%
Glyco luc inh: blocks N-linked glycosylation in D54 reporter cells | reporter increase, % at 12.5 µM | AID 588692 | 360,000 compounds, 0.23% hits | D54 ERlucT glycosylation luciferase reporter, 24 h; percent of 100 nM tunicamycin response;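 active = mean luciferase reporter signal, scaled so untreated is 0 and the glycosylation-blocking control 100, at or above a set limit in every replicate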;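 note: luciferase carries N-glycosylation sites so blocking glycosylation raises the light; 0% = median of neutral control wells and 100% = median of 100 nM tunicamycin wells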
An asterisk follows results filed as active. Only some compounds are listed: those with a hit (about 0.7% of all), similar ones and a draw of the others.

For COc1ccc(COc2cc(-c3cccc(OC)c3)nc3ccc(NC(=O)C(C)C)cc23)cc1 the results were Vif inh 35, NPR2 activator 55*, XiGFP reactiv 0, CaV13 FRET inh -4, GC-A act 52* and Glyco luc inh 7.
For NC(=O)CC(NC(=O)Cc1ccc(Br)cc1)c1ccc(NC2CCCCCCC2)c([N+](=O)[O-])c1 (stereo not drawn) the results were Vif inh 0, NPR2 activator 0, XiGFP reactiv 0, CaV13 FRET inh -12, GC-A act 4 and Glyco luc inh 13.
For O=C(O)c1cccc2cc(-c3ccccc3)oc(=O)c12 the results were Vif inh -9, NPR2 activator 3, XiGFP reactiv 0, CaV13 FRET inh -20, GC-A act 3 and Glyco luc inh 5.
For COC(=O)c1cccc(Cn2nnc3ccccc3c2=O)c1 the results were Vif inh 12, NPR2 activator 7, CaV13 FRET inh -2, GC-A act -2 and Glyco luc inh -2.
For COc1ccc(S(=O)(=O)N2CCCCC2)cc1NC(=O)c1[nH]c(C)c(C(C)=O)c1C the results were Vif inh 12, NPR2 activator 4, GC-A act 8 and Glyco luc inh 55*.
For Cc1cc(OCC(C)C)ccc1/C(O)=C1/C(=O)C(=O)N(Cc2cccnc2)C1c1ccncc1 (stereo not drawn) the results were Vif inh 54*, NPR2 activator 3, GC-A act 13 and Glyco luc inh 0.
For CC(=O)Nc1ccc(S(=O)(=O)NCC(=O)OCC(=O)NC23CC4CC(CC(C4)C2)C3)cc1 the results were Vif inh 75*, NPR2 activator -5, XiGFP reactiv 0, CaV13 FRET inh -18, GC-A act -1 and Glyco luc inh 1.
Screening CC(=O)N(CCC1(C(C)C)CCOC(C)(C)C1)Cc1ccco1 (stereo not drawn) returned Vif inh -3, NPR2 activator -4, CaV13 FRET inh -4, GC-A act 2 and Glyco luc inh 0.
`COc1ccc2c3c(n(C)c2c1)[C@H](CO)N(C(=O)c1ccc(F)cc1)CC31CN(C(C)=O)C1` gave XiGFP reactiv 0.
`Cc1ccc(C(=O)NN2C(=O)c3ccc(S(=O)(=O)c4ccc(C(=O)O)cc4)cc3C2=O)cc1` gave Vif inh -6, NPR2 activator 4, XiGFP reactiv 0, CaV13 FRET inh -4, GC-A act 3 and Glyco luc inh -2.
CCCN(CCC)c1ccc(CC(=O)NC(C)Cc2ccccc2)cc1 (stereo not drawn) was read as Vif inh 4, NPR2 activator 6, XiGFP reactiv 0, CaV13 FRET inh -13, GC-A act -2 and Glyco luc inh 0.
COc1ccc(NC(=O)C2(C)Cc3c(-c4cccc(NC(C)=O)c4)ccnc3O2)cn1 (stereo not drawn) was read as Vif inh 58*, NPR2 activator -2, XiGFP reactiv 0, CaV13 FRET inh -6, GC-A act 0 and Glyco luc inh 25.
CC(C)N(C(=O)[C@H]1C[C@H](CC(=O)NCCCN(C)C)C(=O)N2CCc3c([nH]c4cc(CCC(=O)N(C)C)ccc34)[C@]12C)C(C)C was read as NPR2 activator 3, XiGFP reactiv 0, CaV13 FRET inh -4, GC-A act 3 and Glyco luc inh 3.
Screening Nc1nc(=S)c2ncn(C3CCCCC3)c2[nH]1 returned Vif inh -7, NPR2 activator 28, XiGFP reactiv 0, CaV13 FRET inh -9, GC-A act 27 and Glyco luc inh -1.
Screening Cn1c2ccccc2c(=O)c2ccc(F)cc21 returned Vif inh 0, NPR2 activator 7, XiGFP reactiv 0, CaV13 FRET inh 186*, GC-A act 3 and Glyco luc inh 6.
`CCN1/C(=C/c2ccc3ccccc3[n+]2CC)C=Cc2ccccc21` gave Vif inh -24, NPR2 activator -13, CaV13 FRET inh -7, GC-A act -15 and Glyco luc inh 85*.
`O=C(C[C@H]1C[C@H]2c3cc(NS(=O)(=O)c4ccc(F)cc4)ccc3O[C@H]2[C@@H](CO)O1)NCCc1ccccc1` gave XiGFP reactiv 0.
For C=CCn1c(SCC(=O)Nc2ccc(O)cc2)nc2sc(C)c(C)c2c1=O the results were Vif inh 24, NPR2 activator -2, XiGFP reactiv 0, CaV13 FRET inh -2, GC-A act -5 and Glyco luc inh -1.
`CNC[C@H]1Oc2ccc(NS(C)(=O)=O)cc2C(=O)N(C)C[C@@H]1C` gave XiGFP reactiv 0.
